# Compound activity from PubChem.
# LEDGF integ inh: blocks HIV-1 LEDGF/p75-dependent DNA integration. TR-FRET IN-LEDGF/p75 DNA integration, Eu/Cy5. hit rate 0.64% among 370,000. inhibition, % at 3.7 µM;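 active = inhibition above the screen-wide mean plus 3 SD, cut at about 13% in these data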;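 also: signal is the Cy5 over europium emission ratio at 671 and 618 nm; 0% = plate median of compound wells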
# UHRF1 MBD2 ctr: human UHRF1 methylated DNA binding inhibitors. Q96T88. UHRF1 binding to methylated oligo, TR-FRET. inhibition, % at 4.4 µM. hit rate 0.75% among 370,000. AID 687016; in the data active = inhibition above about 21%;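 also: UHRF1 SRA domain binding a hemimethylated CpG hairpin DNA probe; 0% = median of test compound wells and 100% = reference inhibitor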
# MBD2 DNA inh: inhibitors of human MBD2 binding to methylated oligonucleotide; Q9UBB5; TR-FRET; inhibition, % at 4.4 µM; hit rate 0.31% among 370,000; in the data active = inhibition above about 13%
# TDP2 inh: TDP2 (human) inhibition, absorbance primary screen; O95551; recombinant TDP2, T5PNP hydrolysis, p-nitrophenol absorbance 415 nm; inhibition, % at 12.8 µM; hit rate 0.34% among 370,000; AID 720702;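 active = inhibition above the mean of all tested compounds plus 3 SD, set per campaign, cut at about 25% in these data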;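 also: 0% = DMSO with enzyme and 100% = buffer with substrate but no TDP2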
#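 Material: recombinant human TDP2; quantity: TDP2 enzyme at 120 nM final; medium: Tris-HCl pH 7.5 with MgCl2; compound: single concentration, 12.8 µM nominal, with 1% DMSO; incubation: 2 h enzyme incubation at 37 °C; signal: epi absorbance; measure: percent inhibition; benchmarks: high control without enzyme, low control DMSO plus TDP2; repeats: singlicate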
# TDP2 inh conf: human TDP2 inhibition, confirmation. shares compounds with TDP2 inh. recombinant human TDP2, absorbance read-out. inhibition, % at 12.8 µM. hit rate 22% among 1,100. AID 743263; in the data active = inhibition above about 25%;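 also: 0% = vehicle with enzyme and 100% = no enzyme buffer only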
# Active calls of the source: *; x = no result given. Sampled rows, rich in hits. Any-hit rate of the full collection: about 1.6%.
SMILES,LEDGF integ inh,UHRF1 MBD2 ctr,MBD2 DNA inh,TDP2 inh,TDP2 inh conf
C[C@@H]1OC(C2CCCCC2)N(C)[C@H]2C[C@H]3c4[nH]c5cccc(-c6ccccc6)c5c4CCN3C(=O)[C@@H]12 (stereo partly drawn),-2,0,-5,-2,x
Cc1ccc(-n2c3nc(=O)[nH]c(=O)c-3cc3cc([N+](=O)[O-])ccc32)cc1,-1,3,-1,46*,41*
Cc1ccc(CNC(=O)O[C@H]2CC[C@@]34CCCN3C(=O)CCC[C@H]4C2)cc1,2,-1,6,2,x
CC1(C)CC(=O)C2=C(C1)OC(N)=C(C#N)C2c1ccccc1 (stereo not drawn),-1,0,1,68*,3
COC(=O)[C@]12C[C@H](CC(=O)NCCCCc3ccccc3)C(=O)N(Cc3ccco3)C1=C[C@H](COCc1ccccc1)O[C@@H]2C,-1,0,0,-1,x
COc1ccccc1C(=O)COC(=O)C(CCSC)NC(=O)COc1ccccc1 (stereo not drawn),0,-4,-6,25*,1
Cc1cnc(CNC(=O)CC2C(=O)NCCN2Cc2cccc(F)c2F)cn1 (stereo not drawn),1,0,0,25*,-3
O=C(O)CC1(O)C(=O)N(Cc2ccccc2)c2ccccc21 (stereo not drawn),4,-2,-3,-4,x
Cc1ccc(Cl)cc1NS(=O)(=O)c1cn(C)nc1C,-2,-2,1,25*,11
Fc1ccc(-c2nc3ccc(Cl)cn3c2Cc2ccccc2)cc1,1,-2,3,3,x
COc1ccc(-c2ccc3c(n2)CCCN3S(=O)(=O)c2c(C)noc2C)cc1,2,1,-1,-4,x
Cc1[nH][nH]c(=O)c1C(c1ccc(-c2cccc(C(=O)O)c2)o1)c1c(C)[nH][nH]c1=O,13,13,0,63*,31*
O=c1c2cc3cc(Cl)ccc3nc2ncn1Cc1ccc(Oc2ccccc2)cc1,1,0,-5,-8,x
CC(C)CC(=O)N1CCN(Cc2ccc(C(F)(F)F)cc2)CC1,-1,0,2,30*,12
O=c1cc(-c2ccccc2)oc2c1ccc1ccccc12,-1,-6,-1,-4,x
Cc1[nH][nH]c(=O)c1C(c1ccc([N+](=O)[O-])cc1)c1c(C)[nH][nH]c1=O,3,9,-4,31*,12
O=C(Nc1ccc(S(=O)(=O)Nc2ncccn2)cc1)c1ccccc1Br,1,2,2,26*,-8
CCC(=O)c1c[nH]c(C(=O)NCCc2ccccn2)c1,1,-2,-2,-1,x
COC(=O)[C@@]12CCCCC3=C1N(CCC3)C(=O)[C@H]2CC(=O)N1CCN(C(=O)C2CC2)CC1,6,-3,1,-7,x
Cc1oc(-c2ccccc2F)nc1CS(=O)(=O)CC(=O)NC(C)CCc1ccccc1 (stereo not drawn),1,1,-2,27*,-1
COC(=O)C1=C(C)N(C)C(=NCC2CC2)NC1c1ccc(Cl)cc1 (stereo not drawn),-1,16,6,-2,x
Cc1ccc(CNc2ccc(N3CCOCC3)cc2)cc1,7,0,-6,23,x
Nc1cc2c(cc1[N+](=O)[O-])-c1ccccc1C2=NO,-4,1,-1,9,x
CCOC(=O)C1=C(C)OC2(O)c3ccccc3C(=O)C12O (stereo not drawn),12,5,2,70*,81*
Cc1ccc(-n2nc3cc(C)c(N)cc3n2)cc1,5,-1,-7,2,x
SMILES,LEDGF integ inh,UHRF1 MBD2 ctr,MBD2 DNA inh,TDP2 inh,TDP2 inh conf
O=C(CS(=O)(=O)Cc1ccccc1)Nc1ccccn1,0,20,10,3,x
COc1cc(CNCc2ccc(Br)cc2)cc(OC)c1,0,0,-3,25*,9
CCOC(=O)c1c(-c2ccc(Cl)cc2)csc1NC(=O)CNCc1ccco1,4,-2,-3,32*,8
CC1=NN(c2ccccc2)C(=O)C1=C(C)C,5,-7,-6,37*,12
Cc1nn2c(=O)cc(CSc3ccccc3NC(=O)c3ccccc3)nc2s1,-1,-2,1,26*,-5
CCC(=O)Nc1nc2ccccc2n1Cc1ccccc1Cl,12,17,-6,9,x
Cc1nn(-c2cccc(Cl)c2)c2c1C(c1cccnc1)C(C#N)=C(N)O2 (stereo not drawn),2,12,-3,60*,7
CC(=O)NC1=NN(c2ccccc2)C(=O)C1,8,9,1,55*,5
O=C(Cc1ccccc1[N+](=O)[O-])NCC1(c2cccc3c2OCO3)OCCO1,3,-1,0,27*,5
Cc1cc(C)cc(N(CC(=O)NC2CCC(C)CC2)S(=O)(=O)c2ccc(Cl)s2)c1 (stereo not drawn),-1,1,0,4,x
CCCCN1C(=O)C(NC(C)=O)c2cc(Br)ccc21 (stereo not drawn),0,2,6,-15,x
O=C(Cc1c[nH]c2ccccc12)Nc1ccc(Nc2cccnc2)c(-c2cccc(Cl)c2)c1,0,-3,1,4,x
O=[N+]([O-])c1ccc(Nc2ccccc2)c2nonc12,1,-28,-24,26*,8
Nc1cc2nn(-c3ccccc3)nc2cc1Cl,48*,0,-12,70*,47*
CCCCc1c(-c2ccccc2OC)ncn1Cc1ccc(Br)cc1,0,0,5,8,x
COc1cccc(CNC(=O)[C@H]2CCCN2C(=O)[C@H]2CCCN2C(=O)c2ccc(F)cc2F)c1,3,-2,-4,-1,x
O=C1CCC(=O)N1CC(=O)N1CCCc2ccccc21,-1,2,0,25*,13
NS(=O)(=O)c1ccc(-c2ccc(/C=C3\SC(=S)N(C4CCS(=O)(=O)C4)C3=O)o2)cc1 (stereo not drawn),6,1,2,29*,-1
CCN(CC)S(=O)(=O)c1ccc2oc(SCC(=O)Nc3cc(C)on3)nc2c1,-2,-1,-3,41*,-5
CCOc1cccc(OCCCCn2cnc3ccccc3c2=O)c1,-5,0,1,25*,0
Cc1cc(C)c(OCCOCCN2CCN(C)CC2)c(Cl)c1,2,2,2,29*,11
COC(=O)C1CN(Cc2ccc(OC)cc2)CCS(=O)(=O)N1Cc1ccccc1 (stereo not drawn),0,0,-2,-1,x
COc1cccc(Nc2nc3ccccc3n3cnnc23)c1,1,-4,-5,-2,x
S=C(Nc1ccc2nsnc2c1)N1CCCCCC1,5,-3,-3,62*,68*
CC(=O)Nc1ccc(S(=O)(=O)N2CCC(NC(=O)C(Cc3cccc(F)c3)NC(C)=O)CC2)cc1 (stereo not drawn),3,-3,-1,28*,3
N#CC1=C(N)Oc2n[nH]c(-c3cccs3)c2C1c1cccs1 (stereo not drawn),3,-11,-9,29*,1
